The text below walks through data of PubChem BioAssay.

Assay [1] is described as follows: thallium flux activation in parental CHO cells, counter-screen for KCNQ1 potentiator project (AID 493006;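 active = duplicate-averaged activation above buffer control mean plus 5 SD of those controls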). The following applies: parental CHO-K1 cells, FluxOR thallium flux, at 10 µM; hits give high values. In a few lines:
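Assay system: parental CHO-K1 cells lacking KCNQ1, loaded with FluxOR thallium dye; timing: dye 90 min RT, compound 20 min RT; signal: kinetic thallium-flux fluorescence; repeats: duplicate wells per compound, percent values averaged; benchmarks: buffer and R-L3 controls; reagent: Potassium/thallium depolarization pulse; read-out: fluorescence change ratio scaled 0% buffer, 100% R-L3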
(In general: A counterscreen serves to expose hits that act by an unwanted route or on another target.)

The target in assay [2] is Potassium voltage-gated channel subfamily KQT member 1 (Homo sapiens) (UniProt P51787). Kind of assay: KCNQ1 potassium channel potentiators, confirmation, FluxOR thallium flux, CHO cells, duplicates (AID 493007;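 active = potentiation averaged over duplicate wells exceeding buffer-only control mean by more than 3 SD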;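 for outcome: cells depolarized by a potassium plus thallium sulfate stimulus after compound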). To be noted: KCNQ1 cell line, FluxOR thallium flux fluorescence, at 10 µM; hits give high values, % of reference activator effect, buffer zero. Summed up:
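material = CHO cells stably expressing the KCNQ1 potassium channel | repeats = duplicate wells per compound | measure = percent activation between buffer and R-L3 responses | signal = FluxOR thallium-flux fluorescence, kinetic read | schedule = FluxOR dye loading 90 min, compound exposure 20 min, room temperature | control set = buffer and R-L3 controls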

In assay [3] the target is Potassium voltage-gated channel subfamily KQT member 2 (Rattus norvegicus) (UniProt O88943). Nature of the assay: rat KCNQ2 channel potentiation, selectivity assay for KCNQ1 potentiator project, KCNQ2-CHO-K1 cells (AID 493009;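 active = mean duplicate potentiation above the buffer control mean plus 5 SD of buffer wells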;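 note: assay conditions were tuned for KCNQ1 rather than KCNQ2 modulators; signal is max minus min fluorescence divided by baseline after thallium stimulus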). To be noted: FluxOR thallium flux fluorescence, at 10 µM; hits give high values, scaled: buffer 0, activator control 100.
Chain of Potassium voltage-gated channel subfamily KQT member 2 (Rattus norvegicus) (O88943 whole entry, looked up): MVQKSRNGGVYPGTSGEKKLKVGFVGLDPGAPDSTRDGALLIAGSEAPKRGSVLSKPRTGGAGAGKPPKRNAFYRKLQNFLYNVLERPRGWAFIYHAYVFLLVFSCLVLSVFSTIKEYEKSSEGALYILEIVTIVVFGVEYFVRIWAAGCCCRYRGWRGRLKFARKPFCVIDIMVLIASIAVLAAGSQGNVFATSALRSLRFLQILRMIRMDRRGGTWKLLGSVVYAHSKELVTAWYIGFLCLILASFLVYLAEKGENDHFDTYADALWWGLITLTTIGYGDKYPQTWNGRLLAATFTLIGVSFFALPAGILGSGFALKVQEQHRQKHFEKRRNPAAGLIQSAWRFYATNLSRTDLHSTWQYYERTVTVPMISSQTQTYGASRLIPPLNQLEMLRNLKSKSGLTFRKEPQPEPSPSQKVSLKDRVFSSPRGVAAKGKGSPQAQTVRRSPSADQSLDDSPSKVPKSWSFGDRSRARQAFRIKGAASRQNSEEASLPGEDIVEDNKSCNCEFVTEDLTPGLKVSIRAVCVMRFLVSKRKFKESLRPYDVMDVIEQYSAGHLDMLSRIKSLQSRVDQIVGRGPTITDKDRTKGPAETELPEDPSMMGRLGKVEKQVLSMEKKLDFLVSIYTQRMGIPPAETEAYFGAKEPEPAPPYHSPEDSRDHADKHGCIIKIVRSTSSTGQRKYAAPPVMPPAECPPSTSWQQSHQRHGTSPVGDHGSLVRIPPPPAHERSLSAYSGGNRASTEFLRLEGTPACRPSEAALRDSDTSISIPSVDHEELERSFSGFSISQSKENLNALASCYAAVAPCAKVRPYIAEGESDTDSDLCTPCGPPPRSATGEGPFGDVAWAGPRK
Assay [4] concerns the target Potassium voltage-gated channel subfamily KQT member 1 (Homo sapiens) (UniProt P51787). Kind of assay: KCNQ1 channel current potentiators, confirmation, orthogonal assay for KCNQ1 potentiator project, IonWorks patch clamp, KCNQ1-CHO cells (AID 493184;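 active = current rise at least 3 SD above the untreated control mean in each of two repeat wells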). The following applies: automated patch clamp current, at 10 µM; hits give high values. In a few lines: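 Assay system – CHO cells carrying KCNQ1 · Medium – pH 7.4 external bath · Probe or stimulus – depolarizing pulse to +40 mV from -90 mV · Compound dosing – one dose, 10 µM final · Measured by – automated perforated-patch electrophysiology · Measure – % potentiation of steady-state current relative to pre-compound · Repeats – two replicates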
In general terms: Patch clamp records ionic current or voltage across a cell membrane.

Assay [5] concerns the target Potassium voltage-gated channel subfamily E member 1 (Homo sapiens) + Potassium voltage-gated channel subfamily KQT member 1 (Homo sapiens) (UniProt P15382+P51787). Kind of assay: KCNQ1/KCNE1 complex potentiators, confirmation, selectivity assay for KCNQ1 potentiator project, thallium flux, CHO-K1 KCNQ1/E1 cells (AID 493186). The following applies: FluxOR thallium flux, at 10 µM; hits give high values. Summed up: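 Assay system: CHO-K1 cells with KCNQ1/E1 | Dosing: Single compound concentration per well | Incubation: Dye 90 min, compound 20 min, room temperature | Measured by: FluxOR Tl+ flux fluorescence, kinetic read | Controls: Buffer low control, R-L3 high control | Replicates: Duplicate wells per compound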

Activity calls are given as the source filed them.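 Rule for the calls, unless noted: active = mean duplicate activation above the buffer control mean plus 5 SD of those controls; inactive = the rest.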

Chain of Potassium voltage-gated channel subfamily E member 1 (Homo sapiens) + Potassium voltage-gated channel subfamily KQT member 1 (Homo sapiens) (P51787 whole entry, looked up): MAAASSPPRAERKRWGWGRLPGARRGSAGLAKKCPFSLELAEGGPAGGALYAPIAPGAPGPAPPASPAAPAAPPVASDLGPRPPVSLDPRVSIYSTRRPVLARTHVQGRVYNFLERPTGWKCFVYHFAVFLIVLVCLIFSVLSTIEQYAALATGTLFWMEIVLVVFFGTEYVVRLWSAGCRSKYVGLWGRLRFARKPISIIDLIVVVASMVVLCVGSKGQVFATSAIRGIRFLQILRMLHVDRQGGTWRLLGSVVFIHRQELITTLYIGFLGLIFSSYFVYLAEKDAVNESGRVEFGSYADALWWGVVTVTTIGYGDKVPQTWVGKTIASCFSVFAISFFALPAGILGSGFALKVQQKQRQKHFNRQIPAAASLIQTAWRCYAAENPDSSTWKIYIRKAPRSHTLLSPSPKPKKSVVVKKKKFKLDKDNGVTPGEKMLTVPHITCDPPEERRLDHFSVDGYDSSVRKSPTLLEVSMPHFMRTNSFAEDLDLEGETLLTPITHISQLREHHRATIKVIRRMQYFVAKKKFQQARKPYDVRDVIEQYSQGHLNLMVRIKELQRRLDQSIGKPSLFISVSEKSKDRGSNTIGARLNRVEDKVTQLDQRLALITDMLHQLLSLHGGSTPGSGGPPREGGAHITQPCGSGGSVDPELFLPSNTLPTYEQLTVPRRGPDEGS
Chain of Potassium voltage-gated channel subfamily KQT member 1 (Homo sapiens) (P51787 whole entry, looked up): as above

Take `Cc1ccc(-c2nc(=S)c3c(n2Cc2ccco2)CC(C)(C)OC3)cc1`: the outcome in assay [1], in assay [2], in assay [3], in assay [4] and in assay [5] was inactive.

Turning to `C#CCNc1cc(-c2ccccc2)nc2ncnn12`, the result in assay [1], in assay [2], in assay [3], in assay [4] and in assay [5] was inactive.

`CCOC(=O)c1c(NC(=O)CN2CCN(C(=O)c3ccco3)CC2)sc2c1CCCC2`: the outcome in assay [1], in assay [3], in assay [4] and in assay [5] was inactive. For the same compound, the potentiation in assay [2] is 39.5% (active).

On to `Cc1ccc(-c2csc(NC(=O)Cc3ccc(F)cc3)n2)o1`, for which the result in assay [1], in assay [2], in assay [3], in assay [4] and in assay [5] was inactive.

For the compound `Cn1cc(C(=O)N/N=C/c2ccc([N+](=O)[O-])cc2)c2ccccc21`, the outcome in assay [1], in assay [2], in assay [3], in assay [4] and in assay [5] was inactive.

For the compound `Cc1ccc(S(=O)(=O)Nc2cccc3ncccc23)s1`, the result in assay [1], in assay [4] and in assay [5] was inactive. The potentiation in assay [2] is 19.5% (active); in assay [3], 168% (active).

In the case of `Cc1nnnn1/C(=C\c1ccccc1)C(=O)OCC(=O)Nc1ccc(Cl)cc1F`, the outcome in assay [1], in assay [2], in assay [3], in assay [4] and in assay [5] was inactive.

For the compound `CC(Oc1ccc2ccccc2c1)C(=O)NNC(=S)NC(=O)c1ccco1` (stereo not given), the outcome in assay [1] and in assay [4] was inactive. Besides, the potentiation is 93% (active) in assay [2] and 214% (active) in assay [3]. For the same compound, the activation in assay [5] is 15.3% (active).

Turning to `CCN1CCN(C(c2ccccn2)c2c(NC(=O)c3ccccc3)sc(C)c2C)CC1` (stereo not given), the result in assay [1], in assay [2], in assay [3], in assay [4] and in assay [5] was inactive.

For the compound `COc1cccc(C2C3=C(N=c4s/c(=C\c5ccc(OCC(=O)O)cc5)c(=O)n42)c2ccccc2CC3)c1` (stereo not given), the outcome in assay [1], in assay [3], in assay [4] and in assay [5] was inactive. The potentiation in assay [2] is 53% (active).

Regarding `O=c1c2ccccc2oc2cc(NCCCN3CCOCC3)ccc12`, the outcome in assay [1], in assay [3], in assay [4] and in assay [5] was inactive. The potentiation in assay [2] was 29.5% (active).

Consider `Cc1ccc(-n2ncc3c(=O)n(CC(=O)N4CCN(c5ccccc5F)CC4)cnc32)cc1C`, for which the result in assay [1], in assay [2], in assay [3], in assay [4] and in assay [5] was inactive.

As for `CCc1cc(=O)oc2cc(OC(C)C(=O)NCC(O)c3ccccc3)c(Cl)cc12` (stereo not given), the result in assay [1], in assay [2], in assay [3], in assay [4] and in assay [5] was inactive.

Take `CCCCOc1cccc(C(=O)NC(=S)Nc2cccnc2)c1`: the outcome in assay [1], in assay [2], in assay [4] and in assay [5] was inactive. The potentiation in assay [3] is 143% (active).

Take `COc1cc2c(cc1OC)CN(CCC(=O)c1ccc(Br)cc1)CC2`: the outcome in assay [1], in assay [2], in assay [3], in assay [4] and in assay [5] was inactive.

For `c1ccc(CNc2nc3ccccc3[nH]2)cc1`, the outcome in assay [1], in assay [2], in assay [3], in assay [4] and in assay [5] was inactive.

On to `COc1cc(/C=C2\C(=O)N(CCC#N)N=C2C)c(Br)cc1OC(C)C`, for which the result in assay [1], in assay [2], in assay [3], in assay [4] and in assay [5] was inactive.

As to `CCCC(=O)n1nc(-c2ccc(C)cc2)nc1NCc1ccco1`, the outcome in assay [1], in assay [4] and in assay [5] was inactive. The results for the potentiation in assay [2] and in assay [3] were 80% (active) and 148% (active), respectively.

Turning to `Cc1ccc(/C(O)=C/C(=O)C(=O)NNC(=O)C(O)(c2ccccc2)c2ccccc2)cc1`, the outcome in assay [1], in assay [2], in assay [3], in assay [4] and in assay [5] was inactive.

As for `O=C(NCc1ccccn1)C1CCN(Cc2cccc(OCc3ccccc3)c2)CC1`, the result in assay [1], in assay [2], in assay [3], in assay [4] and in assay [5] was inactive.

In the case of `Cc1c(-c2nc(-c3ccncc3)no2)cccc1[N+](=O)[O-]`, the result in assay [1], in assay [3], in assay [4] and in assay [5] was inactive. Further, the potentiation in assay [2] is 20% (active).

Turning to `Cc1cc(C)c2c(n1)nn1c(NCCCN(C)C)cc(C)nc21`, the result in assay [1], in assay [2], in assay [3], in assay [4] and in assay [5] was inactive.

Take `O=C(NC(=S)Nc1ccccc1)c1cncc(C#Cc2ccccc2)c1`: the outcome in assay [1], in assay [3], in assay [4] and in assay [5] was inactive. Besides, the potentiation in assay [2] is 37% (active).

Regarding `CC1(C)CC(N=c2cc(-c3ccccc3)oc3ccc(Cl)cc23)CC(C)(C)N1`, the result in assay [1], in assay [2], in assay [3], in assay [4] and in assay [5] was inactive.

With `CC(=O)/C(=N/Nc1ccc([N+](=O)[O-])cc1)N1CCCc2ccccc21`, the outcome in assay [1], in assay [2], in assay [3], in assay [4] and in assay [5] was inactive.

For `COCc1cc(C)nc(NCCO)c1C#N`, the outcome in assay [1], in assay [2], in assay [3], in assay [4] and in assay [5] was inactive.

For `CCC(C)NC(=O)Cn1c(-c2ccccc2)cc(C(C)=O)c1C` (stereo not given), the outcome in assay [1], in assay [3], in assay [4] and in assay [5] was inactive. Moreover, in assay [2], the potentiation was 22% (active).

Take `COC(=O)N/N=C/c1cc(C)n(-c2ccc(F)cc2)c1C`: the result in assay [1], in assay [2], in assay [3], in assay [4] and in assay [5] was inactive.

`Cc1ccc(-n2c(C)cc(/C=N/NC(=O)c3ccncc3)c2C)cc1C`: the result in assay [1], in assay [3], in assay [4] and in assay [5] was inactive. The potentiation in assay [2] is 30% (active).

As to `CCOC(=O)SC1=N/C(=C\c2ccc(N(C)C)cc2)C(=O)S1`, the outcome in assay [1], in assay [2], in assay [3] and in assay [4] was inactive. In assay [5], the activation is 15.3% (active).

As to `O=C1C(Nc2ccc(O)cc2)=C/C(=N/S(=O)(=O)c2cccs2)c2ccccc21`, the result in assay [1], in assay [3], in assay [4] and in assay [5] was inactive. Further, in assay [2], the potentiation is 17.5% (active).
